Measurements from the EternaBench riboswitch data.

What was measured:
MS2 coat protein [1] = experiment: apparent Kd, MS2 coat protein; higher = weaker binding; RNA-MaP array; tryptophan 2.4 mM where present
How it was run: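 Apparent Kd: the median of filtered binding-curve fits from single clusters. Designs were transcribed on Illumina sequencing-chip clusters by stalled E. coli RNA polymerase and titrated with SNAP-549-labelled MS2 coat protein from 0.7 or 1.5 nM, doubling to 3 µM, in 100 mM Tris-HCl pH 7.5, 80 mM KCl, 4 mM MgCl2, BSA, DTT, yeast tRNA and Tween-20. Each series ran without and then with constant ligand, and green signal was normalised to red-channel RNA signal and control-cluster median Fmax.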

MS2 coat protein [2] = experiment: apparent Kd, MS2 coat protein; higher = weaker binding; RNA-MaP array
How it was run: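 Binding of fluorescently labeled MS2 coat protein, at 1.5 nM to 3 μM and room temperature, was measured with or without input ligand on designed RNAs transcribed on an Illumina sequencing chip from sequenced DNA templates. Apparent Kd was defined as the median of per-cluster binding-curve fits. No design measured on fewer than 10 clusters was kept.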

[3] = designed as: ON switch for tryptophan, no ligand
[4] = ligand present: tryptophan, designed as: ON switch for tryptophan
[5] = designed as: OFF switch for tryptophan, no ligand
[6] = ligand present: tryptophan, designed as: OFF switch for tryptophan

CGAUUUAAGACGGCCGCCACUAUUAAGUAACAAAAUAAACAUGAGGAUCACCCAUGUACAUGGGAUAGGACCGGGUCCAAUAUCG
apparent Kd (MS2 coat protein [1]; [3]): 57.2 nM
apparent Kd (MS2 coat protein [1]; [4]): 28.4 nM

GCGGACAUGAGGAUCACCCAUGUAAAUCCUCGAGGACCGGUACGGCCGCCACUCGAACGAGUGGCACGCGAGUGCGCACUCGCGU
apparent Kd (MS2 coat protein [1]; [3]): 24.7 nM
apparent Kd (MS2 coat protein [1]; [4]): 25.4 nM

AUAUAUACAUGAGGAUCACCCAUGUUAUUUCGAGGACCGGUACGGCCGCCACUCGAUAGAGUAGAAGUAACAUUUGUUAGAUGAU
apparent Kd (MS2 coat protein [1]; [3]): 21.6 nM
apparent Kd (MS2 coat protein [1]; [4]): 13.2 nM

ACAUGAGGAUCACCCAUGUACAUCACCCGACGAGGACCGGUACGGCCGCCACUCGGGUAUAUAUUUACAUCGGGUGAUUUUACGU
apparent Kd (MS2 coat protein [1]; [3]): 16.7 nM
apparent Kd (MS2 coat protein [1]; [4]): 18 nM

ACAUGAGGAUCACCCAUGUCAUGAGGUUCACGAGGACCGGUACGGCCGCCACUCGGGCUUCGGAUCACGGAUGUACAUGAUGAUC
apparent Kd (MS2 coat protein [1]; [3]): 84 nM
apparent Kd (MS2 coat protein [1]; [4]): 51.6 nM

AAUAACAUGAGGAUCACCCAUGUAAGUAAACGAGGACCGGUACGGCCGCCACUCGAAUAAAUAAAGUACCGGUAAGAUCCAGGGA
apparent Kd (MS2 coat protein [1]; [3]): 14.8 nM
apparent Kd (MS2 coat protein [1]; [4]): 16.8 nM

AUUUAUUAGACGGCCGCCACUUGAAAGCGACCUCAUAAAUGGGAACAUGAGGAUCACCCAUGUAAGAGGACCGGGUCUAGUAGAU
apparent Kd (MS2 coat protein [1]; [3]): 104 nM
apparent Kd (MS2 coat protein [1]; [4]): 300 nM

AAACAUGAGGAUCACCCAUGUUCUCCUGUCCGAGGACCGGUACGGCCGCCACUCGGUUCUCGGGAGGAUGGUCAAAGACUAUCCA
apparent Kd (MS2 coat protein [1]; [3]): 13.7 nM
apparent Kd (MS2 coat protein [1]; [4]): 13.6 nM

CUACAUUUGUAGAAACCGGUCAACAAUAUUCGAGGACCGGUACGGCCGCCACUCGUAUAAUUUAAUACAUGAGGAUCACCCAUGU
apparent Kd (MS2 coat protein [1]; [3]): 14.8 nM
apparent Kd (MS2 coat protein [1]; [4]): 15.9 nM

GUGCUGGUAUCGGCCGCCACUGUAACAUGACAUCCCAGGGCCGACAUGAGGAUCACCCAUGUUAACAGGACCGGGAUAUCAACGA
apparent Kd (MS2 coat protein [1]; [5]): 14.2 nM
apparent Kd (MS2 coat protein [1]; [6]): 25.4 nM

AGAUUCGACACGGCCGCCACUUGUGGUGGAUUAUCCUAUGUAAGACAUGAGGAUCACCCAUGUACAAGGACCGGGUGUUGAGUCU
apparent Kd (MS2 coat protein [1]; [5]): 308 nM
apparent Kd (MS2 coat protein [1]; [6]): 93.1 nM

GUUGAGACCUCGGCCGCCACUCGCCAUGAGGAUCUCCCAUGUAACAUGAGGAUCACCCAUGUACUGAGGACCGGGAGGUCCUUGU
apparent Kd (MS2 coat protein [1]; [3]): 12.4 nM
apparent Kd (MS2 coat protein [1]; [4]): 21.6 nM

GCAUCCUAGUCGGCCGCCACUGCAUGUAGUUUUGCUACAUGGAAACAUGAGGAUCACCCAUGUAGCAGGACCGGGACUAGGAUGC
apparent Kd (MS2 coat protein [1]; [3]): 27.5 nM
apparent Kd (MS2 coat protein [1]; [4]): 11.5 nM

UUCAGCUAGUCGGCCGCCACUACAUGAGGAUCACCCAUGUAAUCCUAACACUGCUUCGGCAGUGGUAGGACCGGGACUAGCUGAG
apparent Kd (MS2 coat protein [1]; [5]): 10.6 nM
apparent Kd (MS2 coat protein [1]; [6]): 17.1 nM

ACUCGACCAUCAGCCAUUUGUGAAUCACGGCGAGGACCGGUACGGCCGCCACUCGACAUGAGGAUCACCCAUGUAAGACCGGUGU
apparent Kd (MS2 coat protein [1]; [5]): 25.8 nM
apparent Kd (MS2 coat protein [1]; [6]): 50.3 nM

UAUCGUCAGACGGCCGCCACUAGAACAUGAGGAUCACCCAUGUAAGUGGCUGGUUCAUGGGUGUCUAGGACCGGGUCUGACGAAU
apparent Kd (MS2 coat protein [1]; [5]): 17.2 nM
apparent Kd (MS2 coat protein [1]; [6]): 37.2 nM

CUAUUUAUAGCGGCCGCCACUUACUCAUGAGGUAACAACAUGAGGAUCACCCAUGUUUGAGGAUCAAGGACCGGGCUAUGGAUAG
apparent Kd (MS2 coat protein [1]; [3]): 26 nM
apparent Kd (MS2 coat protein [1]; [4]): 20.1 nM

CCUAUGCAGUCGGCCGCCACUGAUAAAAUUAUUUUUACCUCAGAAACAUGAGGAUCACCCAUGUACAGGACCGGGACUGUAUAGG
apparent Kd (MS2 coat protein [1]; [5]): 18.1 nM
apparent Kd (MS2 coat protein [1]; [6]): 38.5 nM

AGCAACAAGUCGGCCGCCACUCUUUUAACAUGAGGAUCACCCAUGUUUAUAUCAUGGUUUUAAUAGAGGACCGGGACAGUUGCAU
apparent Kd (MS2 coat protein [1]; [5]): 35.1 nM
apparent Kd (MS2 coat protein [1]; [6]): 41.8 nM

CGAGUAAGAACAAUCGAAUAACGGUUUUCGCGAGGACCGGUACGGCCGCCACUCGUGUGAAAUAACACAUGAGGAUCACCCAUGU
apparent Kd (MS2 coat protein [1]; [3]): 23.1 nM
apparent Kd (MS2 coat protein [1]; [4]): 20 nM

GGGUACAUCACGGCCGCCACUCAUGUAAAUACAUGAGGAUCACCCAUGUCGAUGGAGACAUCGGAGAGGACCGGGUGAUGUACCG
apparent Kd (MS2 coat protein [1]; [3]): 338 nM
apparent Kd (MS2 coat protein [1]; [4]): 272 nM

GCUACAUGAGGAUCACCCAUGUAUGCGAGCCGAGGACCGGUACGGCCGCCACUCGCUUAACAUGAGGAUCACCCAUGUUGCUCGC
apparent Kd (MS2 coat protein [1]; [3]): 24 nM
apparent Kd (MS2 coat protein [1]; [4]): 14.8 nM

ACAUGAGGAUCACCCAUGUGUGUAAGUCCUCGAGGACCGGUACGGCCGCCACUCGAUUGAGUGUAAGUUGAAUGUAACAUUCAAC
apparent Kd (MS2 coat protein [1]; [3]): 16.7 nM
apparent Kd (MS2 coat protein [1]; [4]): 13.8 nM

UAUAUAUAUCACGAACUGUGGUGUAUGUCUCGAGGACCGGUACGGCCGCCACUCGCGCGGCCUCACAUGAGGAUCACCCAUGUUG
apparent Kd (MS2 coat protein [1]; [5]): 44.6 nM
apparent Kd (MS2 coat protein [1]; [6]): 46 nM

GGAUUCGGCACGGCCGCCACUGCGGUGGUGUGACAUGAGGAUCACCCAUGUUGUCAUGCGGCCCUUAGGACCGGGUGGCGUUUCC
apparent Kd (MS2 coat protein [1]; [5]): 49.7 nM
apparent Kd (MS2 coat protein [1]; [6]): 63.7 nM

AUUACAUGAGCAUCAGCACAUGAGGAUCACCGAGGACCGGUACGGCCGCCACUCGACACAUGAGGAUCACCCAUGUGUUGUUGUU
apparent Kd (MS2 coat protein [1]; [5]): 286 nM
apparent Kd (MS2 coat protein [1]; [6]): 244 nM

CGCCACUCGAGUGAUCCUCACGAGUGGCUACGAGGACCGGUACGGCCGCCACUCGAAUUAACAUGAGGAUCACCCAUGUAAUCCA
apparent Kd (MS2 coat protein [1]; [3]): 86.3 nM
apparent Kd (MS2 coat protein [1]; [4]): 62.5 nM

UCAGAUGAGGCGGCCGCCACUCGCGGAUAACGAUAGAUUAACAUGAGGAUCACCCAUGUGUCAUGGAGGACCGGGCCCAUGACAU
apparent Kd (MS2 coat protein [1]; [3]): 27.9 nM
apparent Kd (MS2 coat protein [1]; [4]): 23.7 nM

ACGUCGCAUAGGAAAACUAUGUGACGAAAUCGAGGACCGGUACGGCCGCCACUCGUCCUCAACAUGAGGAUCACCCAUGUAAUAA
apparent Kd (MS2 coat protein [1]; [5]): 18.7 nM
apparent Kd (MS2 coat protein [1]; [6]): 36.6 nM

CCGUUCUCUGCGGCCGCCACUCAAGGAGCUACAUAGCUCCUAGACAUGAGGAUCACCCAUGUCGCGAGGACCGGGUAGAUUCUCC
apparent Kd (MS2 coat protein [1]; [3]): 49.5 nM
apparent Kd (MS2 coat protein [1]; [4]): 33.2 nM

UAUCGUCAGACGGCCGCCACUAGAACAUGAGGAUCACCCAUGUAGGCGGCCGAUUCCUCAUUAACUAGGACCGGGUCUGACGAAU
apparent Kd (MS2 coat protein [1]; [5]): 8.13 nM
apparent Kd (MS2 coat protein [1]; [6]): 9.67 nM

AGCAUCUAGUCGGCCGCCACUCUUAUUACAUGAGGAUCACCCAUGUUUAAUUCAUGGUUAUAUUUGAGGACCGGGACAUUUGCAU
apparent Kd (MS2 coat protein [1]; [5]): 61.7 nM
apparent Kd (MS2 coat protein [1]; [6]): 55.8 nM

ACAUGAGGAUCACCCAUGUGUGUAAAUCCUCGAGGACCGGUACGGCCGCCACUCGAACGAGUGUAAGAUGAAUGUUACAUUCAUC
apparent Kd (MS2 coat protein [1]; [3]): 105 nM
apparent Kd (MS2 coat protein [1]; [4]): 38.3 nM

GUAGCGACGACGGCCGCCACUCACACGAGAGGGUAGACCAACCUUCACAUGAGGAUCACCCAUGUGAGGACCGGGUUGUCGGUAC
apparent Kd (MS2 coat protein [1]; [5]): 24 nM
apparent Kd (MS2 coat protein [1]; [6]): 171 nM

AUCAUAAUAGACUCGUUAGAUUAUAUGGAACGAGGACCGGUACGGCCGCCACUCGUGAUGUACAUGAGGAUCACCCAUGUUAGCU
apparent Kd (MS2 coat protein [1]; [3]): 14.7 nM
apparent Kd (MS2 coat protein [1]; [4]): 15.2 nM

UGUACCAUGUCGGCCGCCACUCAUGAUAAACAUGAGGAUCACCCAUGUAGCGUCAAAGACGCUAUGAGGACCGGGACAUGGUACU
apparent Kd (MS2 coat protein [1]; [3]): 35 nM
apparent Kd (MS2 coat protein [1]; [4]): 12.2 nM

GGACUCGUCACGGCCGCCACUGCGGUGGUGUGACAUGAGGAUCACCCAUGUUGUCAUGCGGCCCUUAGGACCGGGUGUCGCGUCC
apparent Kd (MS2 coat protein [1]; [5]): 63.1 nM
apparent Kd (MS2 coat protein [1]; [6]): 67.1 nM

ACAUGAGGAUCACCCAUGUACGGUAUCAAUCGAGGACCGGUACGGCCGCCACUCGGAAAUAGAAGCGAUUAUUAGUGUUCUUUGU
apparent Kd (MS2 coat protein [1]; [3]): 16.2 nM
apparent Kd (MS2 coat protein [1]; [4]): 15.1 nM

UCCCGACAUGAGGAUCACCCAUGUCCAUUGUCGGUCGAGAGUAAGGAUAUAGAUAAUCAGGAGAACUAGAAGGUACUGUUAGCG
apparent Kd (MS2 coat protein [2]; designed as: OFF switch for flavin mononucleotide, no ligand): 530 nM
apparent Kd (MS2 coat protein [2]; ligand present: flavin mononucleotide, designed as: OFF switch for flavin mononucleotide): 164 nM

GCAUUACAUGAGGAUCACCCAUGUCUAGAUACCAGAUUUGUUUGAAUCCCUUGGCAGCUAGUGGACCACCGUACACGACAUACUA
apparent Kd (MS2 coat protein [2]; designed as: ON switch for theophylline, no ligand): 45.1 nM
apparent Kd (MS2 coat protein [2]; ligand present: theophylline, designed as: ON switch for theophylline): 24.9 nM
